An excerpt weighted towards active compounds, which were near 3.1% of everything screened.
hERG rescue = shields human hERG channel from block by proarrhythmic agents. CHO-hERG, FluxOR thallium flux, dofetilide IC70 present. 310,000 compounds, 0.51% hits. activation (rescue from dofetilide block), less the hit threshold, % at 10 µM;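 active = activation above the mean of controls blocked by dofetilide plus 5 SD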;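 note: thallium influx through hERG after potassium depolarization seen as dye fluorescence rise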
KCNK9 block = human KCNK9 channel inhibition | HEK293 KCNK9, FluxOR thallium flux fluorescence; hits give low values | B-score at 10 µM | 310,000 compounds, 1.2% hits | AID 488922;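 active = ratio B-score over 3 SD below the library mean, with starting fluorescence within 5 SD of its mean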;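 note: negative B-score means less thallium flux so channel inhibition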
KCNQ1 block = blocks the human KCNQ1 potassium channel; B-score at 10 µM; CHO-K1 KCNQ1, FluxOR thallium flux fluorescence; hits give high values; P51787; 310,000 compounds, 1.3% hits;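 active = compounds whose thallium flux B-score, printed positive for inhibition, exceeds three library SD while starting fluorescence stays within three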;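 note: channel opened by potassium depolarization with thallium stimulus after 20 min compound exposure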
KCNQ1 act = human KCNQ1 channel potentiation or activation; P51787; CHO-K1 KCNQ1, thallium flux FluxOR fluorescence; hits give high values; B-score at 10 µM; 310,000 compounds, 0.35% hits;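 active = fluorescence ratio B-score, a plate-corrected score, at least three library SD, with initial intensity B-score within 5 SD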
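assay system = KCNQ1-transfected CHO-K1 cells | medium = assay buffer with matched DMSO | probe or stimulus = depolarizing K+/Tl+ stimulus, K2SO4 and Tl2SO4 each 12.5 mM in 5x stock | dosing = single dose | incubation = dye 90 min, compound 20 min, room temperature | detection = kinetic FluxOR fluorescence, 10 s baseline plus 110 s post-stimulus | evaluation = ratio B score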
KCNK3 block = human KCNK3 channel inhibition, primary screen; O14649; CHO-KCNK3 thallium flux, FluxOR fluorescence; hits give low values; B-score at 10 µM; 340,000 compounds, 0.84% hits;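 active = B-score under library mean minus 4 SD, starting fluorescence ratio at most library mean plus 5 SD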;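 note: more negative B-score means stronger inhibition of thallium flux through KCNK3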
Target sequence (O14649 whole entry, looked up): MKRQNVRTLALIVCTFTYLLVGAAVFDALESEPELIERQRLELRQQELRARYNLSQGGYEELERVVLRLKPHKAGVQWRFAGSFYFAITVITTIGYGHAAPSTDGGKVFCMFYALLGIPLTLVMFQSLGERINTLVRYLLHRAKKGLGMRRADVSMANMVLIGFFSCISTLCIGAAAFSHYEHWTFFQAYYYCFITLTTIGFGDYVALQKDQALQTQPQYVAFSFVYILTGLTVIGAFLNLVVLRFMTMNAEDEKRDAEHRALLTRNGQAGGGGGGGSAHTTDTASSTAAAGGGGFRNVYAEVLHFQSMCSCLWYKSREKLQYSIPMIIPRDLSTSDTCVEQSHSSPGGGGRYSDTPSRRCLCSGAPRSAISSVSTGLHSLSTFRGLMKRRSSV
The depositor's hits bear a star; i = inactive; . = not tested or not shown.

SMILES	hERG rescue	KCNK9 block	KCNQ1 block	KCNQ1 act	KCNK3 block
Clc1cccc(-c2ccc(-c3nc4ccccn4c3NCc3ccccc3)cc2)c1	.	.	.	.	-9.62*
Cc1cc(C)cc(NC(=O)Cn2c(-c3ccccc3Cl)nc3ccccc32)c1	-9	i	i	i	i
CC[C@@H](C(=O)[C@@H](C)[C@@H](O)[C@H](C)CCc1ccc(C)c(O)c1C(=O)O)[C@H]1O[C@](CC)([C@H]2CC[C@](O)(CC)[C@H](C)O2)C[C@@H]1C	64.6*	i	i	76*	i
O=c1c(O)c(-c2cccs2)oc2ccccc12	33.5*	i	i	55*	i
Cc1ccc(-n2ncc3c(SCc4ccccc4)ncnc32)cc1	8.6*	i	i	i	i
COc1cccc(OCC(=O)NNC(=O)C(=O)Nc2cccc(C)c2)c1	17.4*	i	i	21*	i
O=C(Nc1ccc(OC(F)(F)F)cc1)Nc1cccc([N+](=O)[O-])c1	-18	i	7*	i	i
Cc1cccc(NC(=O)C(=O)NNC(=O)c2ccc(C(C)(C)C)cc2)c1	37.4*	i	i	73*	i
O=[N+]([O-])c1cc2oc3c(c2c(C=NCc2ccccc2)c1O)CCCC3	-2	i	i	i	i
CC(C)C[C@@H](CO)N1CCN(Cc2cccc(C#N)c2)CCC1=O	-10	i	i	i	i
CC(C)Cn1c(=S)[nH]c2ccccc2c1=O	-1	i	i	i	i
COC(=O)c1ccc(C(=O)NC(=S)Nc2nc3c(s2)CCCC3)cc1	2	i	i	23*	i
COc1ccc(/C=C(\C#N)C(=O)OCC(=O)Nc2ccc(C(C)(C)C)cc2)cc1	-14	i	7*	i	i
CNC(=O)c1nnsc1S(=O)(=O)c1ccc(Cl)cc1	-15	i	i	i	i
O=C(Cn1c(-c2ccccc2Cl)nc2ccccc21)Nc1cccc(Cl)c1	-8	-7.5*	i	i	i
CCOC(=O)c1sc2nc(CSc3ccccc3)nc(N3CCC(C(N)=O)CC3)c2c1C	10.3*	i	i	i	i
COc1ccc(N2CCN(C3CCCN(Cc4cccc(C(C)=O)c4)C3)CC2)cc1 (centres undefined)	-5	i	i	i	i
CC(C)CNC(=O)c1ccccc1NC(=O)c1ccc(CSc2ccccc2)cc1	-17	i	7*	i	i
O=C(c1cccc(C(F)(F)F)c1)C1CCCN(Cc2cccc(OCCO)c2)C1 (centres undefined)	-4	i	i	i	i
O=C(Cn1cnc2ccccc21)c1ccccc1	5.0*	i	i	i	i
Cc1ccc(NC(=O)CSc2ncn(-c3ccccc3)n2)cc1C	-10	i	i	i	i
CCOc1cc(N2CCOCC2)c(OCC)cc1NC(=O)c1cc(S(=O)(=O)N2CCOCC2)ccc1C	.	.	.	.	i
CCCN(CCC)C(=S)NC(=O)c1ccc(Cl)cc1Cl	24.7*	i	i	55*	i
Cc1ccc(NC(=O)Nc2cccc([N+](=O)[O-])c2)cc1F	-11	i	i	i	i
Cc1cccc(OCCC(=O)Nc2ccc(C)c(S(=O)(=O)N3CCOCC3)c2)c1	.	.	.	.	i
SMILES	hERG rescue	KCNK9 block	KCNQ1 block	KCNQ1 act	KCNK3 block
Cc1nnc(NC(=O)CN2CCN(Cc3ccc(F)cc3Cl)CC2)s1	6.3*	i	i	i	i
C=C1[C@@H](C)C2[C@H](Cc3ccccc3)NC(=O)[C@]23OC(=O)CC[C@H](O)CCC[C@H](C)C/C=C/[C@H]3[C@@H]1O (some centres undefined)	-10	i	i	60*	.
Cc1ccc(C(=O)NCCSC(C)(C)C)cc1[N+](=O)[O-]	-8	i	i	i	i
CC1(C)CC(=O)C=C(C(=O)N2CCCC(C(=O)c3cccc(C(F)(F)F)c3)C2)O1 (centres undefined)	-1	i	i	i	i
CC(C)CN=Cc1c(O)c([N+](=O)[O-])cc2oc3c(c12)CCCC3	-5	i	i	15*	i
Cc1nnc(SCC(=O)c2c[nH]c3ccccc23)n1C1CC1	.	.	.	.	i
O=C(c1ccc(S(=O)(=O)N2CCCCC2)cc1)N1CCCC(C(F)(F)F)C1 (centres undefined)	-7	i	i	i	i
CCCCN(CCO)c1ncnc2sc(-c3ccccc3)cc12	-5	i	i	i	i
CCCCCNS(=O)(=O)c1cc2c3c(c1)CCC(=O)N3CCC2	-5	i	i	i	i
CC(C)COn1c(=S)[nH]c2ccccc2c1=O	-4	i	i	8*	i
CC(C)C1Cc2c(sc3[nH]c(=S)n(Cc4ccccc4)c(=O)c23)CO1 (centres undefined)	8.8*	i	i	26*	i
COc1cccc(C(=O)CC(=O)C(=O)Nc2ccc(C)cc2Cl)c1	30.6*	i	i	i	i
COC(=O)c1sc(NC(=O)COc2ccc(OC)cc2)nc1C	-1	i	i	i	i
CC[C@H](C)/C=C(C)/C=C/C(=O)Cc1cc(O)c(C)c(O)c1C=O	-14	i	11*	i	-10*
CC1CCN(c2ccc3nnc(CCC(=O)Nc4cccc(F)c4)n3n2)CC1	-14	i	i	i	i
CCCCCSc1nnc2c(n1)OC(C)N(C(C)=O)c1ccccc1-2 (centres undefined)	-11	i	i	i	-10*
O=C(COc1ccccc1Cl)NC(=S)Nc1ccccc1N1CCCC1	8.5*	-13.5*	i	7*	i
COc1ccc(NS(=O)(=O)c2ccc(C(=O)N3CCC(C)CC3)cc2)cc1	.	.	.	.	i
COc1ccccc1N1CN(S(=O)(=O)c2ccc(C)cc2)c2nc3ccccc3nc21	.	.	.	.	-9.9*
O=C(c1cccc(C(F)(F)F)c1)C1CCCN(Cc2cccn2-c2ccccn2)C1 (centres undefined)	-19	i	8*	i	i
Cc1nc(=O)c(-c2ccccc2)c(C)n1-c1ccccc1	0	i	i	i	i
Cc1ccc(SCc2nc3ccccc3n2CC(=O)Nc2ccccc2)cc1	-10	-6.9*	i	i	i
COc1ccccc1N1C(=O)S/C(=C\c2cc(C)n(C)c2C)C1=O	-9	i	i	i	i
CN(C)S(=O)(=O)c1cccc(C(=O)Nc2ccccc2C(=O)NC2CC2)c1	.	.	.	.	i
O=C(Nc1cccnc1)Nc1cccc([N+](=O)[O-])c1	-6	i	6*	i	i
Cc1ccc(C(=O)NCCSCc2ccc(Cl)cc2Cl)cc1[N+](=O)[O-]	-7	i	8*	i	i
O=C(Nc1cccc([N+](=O)[O-])c1)NC1CCS(=O)(=O)C1 (centres undefined)	-9	i	10*	i	i
